Data reported in ChEMBL document CHEMBL3244217, “Metabolism of cis-delta4-15(S)-15-methylprostaglandin F1alpha methyl ester in the rat” (J Med Chem, 1978).
Blank lines part the entries; values can stand above or below the compound they belong to.

Key:
Set-up in all cases: dose 0.28 mg/kg, route oral
Rattus norvegicus [1] = assay: Drug level in Sprague-Dawley rat treated with [3H]-cis-delta4-15(S)-15-methylprostaglandin F1alpha methyl ester at 0.28 mg/kg, po assessed compound formation; format: ADME, organism-based; details: in vivo
Rattus norvegicus [2] = assay: Toxicity in Sprague-Dawley rat assessed as mortality at 0.28 mg/kg, po; format: organism-based; details: in vivo
Procedure, shortened: (§1)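 Fifteen rats were kept in metabolism cages for 17 days. Each morning they received an oral dose of 0.25 mg of tritium-labelled drug (1 × 10^7 dpm). The animals were watched for side effects, including depression, diarrhoea, faecal staining of the abdomen and mortality, over the chronic dosing period.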

Rattus norvegicus [3] = assay: Toxicity in Sprague-Dawley rat assessed as diarrhea at 0.28 mg/kg, po after 3 days; format: organism-based; details: in vivo, 72 h
Rattus norvegicus [4] = assay: Toxicity in Sprague-Dawley rat assessed as depression at 0.28 mg/kg, po up to 1 to 3 days; format: organism-based; details: in vivo; procedure, shortened: as §1
[5] = Drug excretion in Sprague-Dawley rat feces at 0.28 mg/kg, po administered as single dose within 74 hrs relative to control; format: ADME, organism-based; details: faeces, read-out: Drug excretion
Procedure, shortened: (§2)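 Four female Sprague-Dawley rats (Upjohn strain), about 200 g, were fasted overnight and each given one 0.28-mg oral dose of tritium-labeled drug (1.24 × 10^7 dpm) in distilled water by gastric tube. They were then kept in metabolism cages with free food and water, and urine and feces were collected at intervals. Radioactivity was read by liquid scintillation with external-standard quench correction. Urine aliquots (0.2 mL) were counted directly; feces were homogenized in water and aliquots dried and combusted before counting.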

Rattus norvegicus [6] = assay: Toxicity in Sprague-Dawley rat assessed as diarrhea at 0.28 mg/kg, po up to 1 to 3 days; format: organism-based; details: in vivo; procedure, shortened: as §1
Rattus norvegicus [7] = assay: Drug metabolism in Sprague-Dawley rat assessed as metabolite 2 (cis-delta4-15-methylprostaglandin F1alpha) formation at 0.28 mg/kg, po administered as single dose; format: ADME, organism-based; details: in vivo
Procedure, shortened: (§3)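 Urine was extracted on an Amberlite XAD-2 column and partially purified by silicic acid chromatography. Components were then separated by reversed-phase partition chromatography on Sephadex LH-20 (isooctyl alcohol–chloroform–methanol–water, 15:15:114:86), collecting 9-mL fractions. Identification used GC with radioactivity monitoring (3.8% UCW-98, 200 °C) and GC-MS of methyl ester, O-methoxime and trimethylsilyl derivatives; silylation was at 50 °C for 1 h.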

Rattus norvegicus [8] = assay: Toxicity in Sprague-Dawley rat assessed as fecal stained abdominal area at 0.28 mg/kg, po up to 1 to 3 days; format: organism-based, Abdomen; details: in vivo; procedure, shortened: as §1
Rattus norvegicus [9] = assay: Drug metabolism in Sprague-Dawley rat assessed as metabolite 5 ((4aR,5R,6R,7aS)-6-hydroxy-5-((S)-3-hydroxy-3-methyloct-1-enyl)hexahydrocyclopenta[b]pyran-2(3H)-one) formation at 0.28 mg/kg, po administered as single dose; format: ADME, organism-based; details: in vivo; procedure, shortened: as §3
Rattus norvegicus [10] = assay: Drug metabolism in Sprague-Dawley rat assessed as metabolite 4 (15-methyl-2,3,4,5-tetranorprostaglandin F1alpha) formation at 0.28 mg/kg, po administered as single dose; format: ADME, organism-based; details: in vivo; procedure, shortened: as §3
Rattus norvegicus [11] = assay: Toxicity in Sprague-Dawley rat assessed as depression at 0.28 mg/kg, po after 3 days; format: organism-based; details: in vivo, 72 h
Rattus norvegicus [12] = assay: Drug metabolism in Sprague-Dawley rat assessed as metabolite 3 (15-methyl-2,3-dinorprostaglandin F1alpha) formation at 0.28 mg/kg, po administered as single dose; format: ADME, organism-based; details: in vivo; procedure, shortened: as §3
[13] = Drug excretion in Sprague-Dawley rat urine at 0.28 mg/kg, po administered as single dose within 74 hrs relative to control; format: ADME, organism-based; details: read-out: Drug excretion; procedure, shortened: as §2
Rattus norvegicus [14] = assay: Toxicity in Sprague-Dawley rat assessed as fecal stained abdominal area at 0.28 mg/kg, po after 3 days; format: organism-based, Abdomen; details: in vivo, 72 h

SMILES: CCCCC[C@](C)(O)/C=C/[C@@H]1[C@H]2CCC(=O)O[C@H]2C[C@H]1O
Drug metabolism (Rattus norvegicus [1]): metabolite_detected

SMILES: [3H]O[C@H]1C[C@@H](O)[C@H](/C=C/[C@@](C)(O)CCCCC)[C@H]1CC/C=C\CCC(=O)OC
Activity (Rattus norvegicus [2]): Non-toxic
Activity (Rattus norvegicus [3]): Non-toxic
Activity (Rattus norvegicus [4]): Toxic
dose excreted at 74 h [5]: 38%
Activity (Rattus norvegicus [6]): Toxic
Drug metabolism (Rattus norvegicus [7]): metabolite_detected
Activity (Rattus norvegicus [8]): Toxic
Drug metabolism (Rattus norvegicus [9]): metabolite_detected
Drug metabolism (Rattus norvegicus [10]): metabolite_detected
Activity (Rattus norvegicus [11]): Non-toxic
Drug metabolism (Rattus norvegicus [12]): metabolite_detected
dose excreted at 74 h [13]: 30%
Activity (Rattus norvegicus [14]): Non-toxic

Other lines, results leading:

Drug metabolism (Rattus norvegicus [1]): metabolite_detected
SMILES: CCCCC[C@](C)(O)/C=C/[C@@H]1[C@@H](CCC(=O)O)[C@@H](O)C[C@H]1O

Drug metabolism (Rattus norvegicus [1]): metabolite_detected
SMILES: CCCCC[C@](C)(O)/C=C/[C@@H]1[C@@H](CC/C=C\CCC(=O)O)[C@@H](O)C[C@H]1O

Drug metabolism (Rattus norvegicus [1]): metabolite_detected
SMILES: CCCCC[C@](C)(O)/C=C/[C@@H]1[C@@H](CCCCC(=O)O)[C@@H](O)C[C@H]1O
